Activity calls are given as the source filed them. No cut-off for these calls is given here.
Columns and labels:
Leishmania donovani = test: Antileishmanial activity against Leishmania donovani MHOM/IN/80/DD8 promastigotes after 48 hrs by resazurin dye-based fluorometric analysis; assay type: functional, organism-based; details: Leishmania donovani, MHOM/IN/80/DD8, 48 h
Procedure, shortened: (§1)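 The IC50 is taken as the compound concentration giving a 50% reduction in parasites, reported with SD.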

NALM-6 [1] = test: Antiproliferative activity against human NALM6 cells after 72 hrs by CellTiter-Glo luminescent cell viability assay; assay type: functional, cell-based; details: NALM-6, 72 h
UoC-B1 = test: Antiproliferative activity against human UOCB1 cells after 72 hrs by CellTiter-Glo luminescent cell viability assay; assay type: functional, cell-based; details: UoC-B1, 72 h
SUP-B15 = test: Antiproliferative activity against human SUP-B15 cells after 72 hrs by CellTiter-Glo luminescent cell viability assay; assay type: functional, cell-based; details: SUP-B15, 72 h
NALM-6 [2] = test: Cell cycle arrest in human NALM6 cells assessed as accumulation at G2/M phase at 10 uM after 24 hrs by propidium iodide staining-based flow cytometric analysis; assay type: functional
Procedure, shortened: (§2)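 Phosphatidylserine exposure read by Annexin V-FITC/propidium iodide flow cytometry; DNA content by PI staining for cell-cycle distribution.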

[3] = Antiproliferative activity against mouse leukemia cells overexpressing BCR/ABL after 72 hrs by CellTiter-Glo luminescent cell viability assay; assay type: functional, cell-based
[4] = target: T1, GABA-A receptor; alpha-1/beta-2/gamma-2 (Homo sapiens) (UniProt P14867+P47870+P18507); test: Modulation of recombinant wild type GABAA receptor alpha1beta2gamma2S (unknown origin) expressed in Xenopus laevis oocytes assessed as increase in GABA-evoked chloride current at 10 uM at -70 mV holding potential by two-microelectrode voltage clamp assay relative to control; assay type: cell-based
Procedure, shortened: (§3)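 Two-microelectrode voltage clamp at -70 mV on Xenopus laevis oocytes expressing α1β2γ2S GABA-A receptors. GABA EC5 (4-5 μM), set individually for each oocyte, applied for 20 s alone, then co-applied with compound at 10 or 100 μM. Potentiation of GABA-evoked current is reported. Dehydroabietic acid served as positive control. Mean ± SEM from at least three oocytes and two oocyte batches.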

[5] = Selectivity index, ratio of CC50 for mouse J774 cells to IC50 for Leishmania donovani MHOM/IN/80/DD8 promastigotes; assay type: toxicity; details: read-out: Ratio CC50/IC50
NALM-6 [6] = test: Induction of apoptosis in human NALM6 cells after 24 hrs by Annexin V-FITC/propidium iodide staining-based flow cytometric analysis; assay type: functional, cell-based; procedure, shortened: as §2
[7] = Selectivity index, ratio of CC50 for mouse J774 cells to IC50 for Leishmania infantum MCAN/ES/96/BCN150 promastigotes; assay type: toxicity; details: read-out: Ratio CC50/IC50
BJ = test: Antiproliferative activity against human BJ cells after 72 hrs by CellTiter-Glo luminescent cell viability assay; assay type: ADME, cell-based
Leishmania guyanensis [8] = test: Potency index, ratio of miltefosine IC50 to compound IC50 for Leishmania guyanensis 141/93 promastigotes after 48 hrs by resazurin dye-based fluorometric analysis; assay type: functional
Leishmania infantum [9] = test: Antileishmanial activity against Leishmania infantum MCAN/ES/96/BCN150 promastigotes after 48 hrs by resazurin dye-based fluorometric analysis; assay type: functional, organism-based; details: Leishmania infantum, MCAN/ES/96/BCN150, 48 h; read-out: IC50; procedure, shortened: as §1
[10] = Selectivity index, ratio of CC50 for mouse J774 cells to IC50 for Leishmania amazonensis MHOM/Br/79/Mari promastigotes; assay type: toxicity; details: read-out: Ratio CC50/IC50
[11] = Cytotoxicity against mouse J774 cells assessed as reduction in cell viability after 48 hrs by resazurin dye-based fluorometric analysis
Procedure, shortened: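 The CC50 is taken as the concentration giving a 50% reduction in cell viability of treated cultures compared with untreated cells.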

[12] = target: T1, GABA-A receptor; alpha-1/beta-2/gamma-2 (Homo sapiens); test: Modulation of recombinant wild type GABAA receptor alpha1beta2gamma2S (unknown origin) expressed in Xenopus laevis oocytes assessed as increase in GABA-evoked chloride current at 100 uM at -70 mV holding potential by two-microelectrode voltage clamp assay relative to control; assay type: cell-based; procedure, shortened: as §3
KOPN-8 [13] = test: Antiproliferative activity against human KOPN8 cells after 72 hrs by CellTiter-Glo luminescent cell viability assay; assay type: functional, cell-based; details: KOPN-8, 72 h
NALM-6 [14] = test: Cell cycle arrest in human NALM6 cells assessed as accumulation at G0/G1 phase at 10 uM after 24 hrs by propidium iodide staining-based flow cytometric analysis; assay type: functional; procedure, shortened: as §2
KOPN-8 [15] = test: Induction of apoptosis in human KOPN8 cells assessed as late apoptotic cells at 20 uM after 32 hrs by Annexin V-FITC/propidium iodide staining-based flow cytometric analysis relative to control; assay type: functional
Leishmania amazonensis [16] = test: Antileishmanial activity against Leishmania amazonensis MHOM/Br/79/Mari promastigotes after 48 hrs by resazurin dye-based fluorometric analysis; assay type: functional, organism-based; details: Leishmania amazonensis, MHOM/Br/79/Mari, 48 h; read-out: IC50; procedure, shortened: as §1
[17] = Selectivity index, ratio of CC50 for mouse J774 cells to IC50 for Leishmania guyanensis 141/93 promastigotes; assay type: toxicity; details: read-out: Ratio CC50/IC50
Leishmania guyanensis [18] = test: Antileishmanial activity against Leishmania guyanensis 141/93 promastigotes after 48 hrs by resazurin dye-based fluorometric analysis; assay type: functional, organism-based; details: Leishmania guyanensis, 141/93, 48 h; read-out: IC50; procedure, shortened: as §1
[19] = target: T2, GABA-A receptor; alpha-1/beta-2/gamma-2 (Homo sapiens, UniProt P14867+P18507+P47870); test: (§4) Modulation of recombinant wild type GABAA receptor alpha1beta2gamma2S (unknown origin) expressed in Xenopus laevis oocytes assessed as increase in GABA-evoked chloride current at -70 mV holding potential by two-microelectrode voltage clamp assay; assay type: cell-based
T2 sequence (P14867 whole entry): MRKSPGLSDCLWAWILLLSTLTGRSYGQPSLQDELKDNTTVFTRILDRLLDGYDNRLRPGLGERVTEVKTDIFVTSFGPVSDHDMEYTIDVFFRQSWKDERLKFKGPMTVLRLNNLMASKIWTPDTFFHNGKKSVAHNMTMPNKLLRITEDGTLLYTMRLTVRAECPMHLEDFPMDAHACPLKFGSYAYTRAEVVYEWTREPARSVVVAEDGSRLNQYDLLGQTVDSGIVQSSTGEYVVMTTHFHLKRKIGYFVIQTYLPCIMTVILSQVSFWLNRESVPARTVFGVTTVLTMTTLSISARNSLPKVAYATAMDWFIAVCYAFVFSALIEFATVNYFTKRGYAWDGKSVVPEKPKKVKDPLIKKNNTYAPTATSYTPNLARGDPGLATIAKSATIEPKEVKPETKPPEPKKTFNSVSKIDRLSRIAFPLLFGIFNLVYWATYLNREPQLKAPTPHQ
T2 sequence (P47870 whole entry): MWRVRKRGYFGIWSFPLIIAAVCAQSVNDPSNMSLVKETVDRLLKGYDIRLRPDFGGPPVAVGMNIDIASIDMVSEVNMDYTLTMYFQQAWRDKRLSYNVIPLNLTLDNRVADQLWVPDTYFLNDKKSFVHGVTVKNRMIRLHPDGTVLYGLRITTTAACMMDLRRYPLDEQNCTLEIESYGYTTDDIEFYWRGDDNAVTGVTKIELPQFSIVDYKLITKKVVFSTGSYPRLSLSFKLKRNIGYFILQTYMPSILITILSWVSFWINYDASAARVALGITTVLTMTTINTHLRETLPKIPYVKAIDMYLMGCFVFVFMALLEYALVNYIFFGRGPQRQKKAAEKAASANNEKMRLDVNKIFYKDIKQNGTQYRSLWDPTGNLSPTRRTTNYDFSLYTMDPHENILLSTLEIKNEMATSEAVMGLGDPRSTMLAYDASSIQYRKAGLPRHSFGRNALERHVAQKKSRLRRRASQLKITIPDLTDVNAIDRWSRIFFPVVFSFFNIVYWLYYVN
T2 sequence (P18507 whole entry): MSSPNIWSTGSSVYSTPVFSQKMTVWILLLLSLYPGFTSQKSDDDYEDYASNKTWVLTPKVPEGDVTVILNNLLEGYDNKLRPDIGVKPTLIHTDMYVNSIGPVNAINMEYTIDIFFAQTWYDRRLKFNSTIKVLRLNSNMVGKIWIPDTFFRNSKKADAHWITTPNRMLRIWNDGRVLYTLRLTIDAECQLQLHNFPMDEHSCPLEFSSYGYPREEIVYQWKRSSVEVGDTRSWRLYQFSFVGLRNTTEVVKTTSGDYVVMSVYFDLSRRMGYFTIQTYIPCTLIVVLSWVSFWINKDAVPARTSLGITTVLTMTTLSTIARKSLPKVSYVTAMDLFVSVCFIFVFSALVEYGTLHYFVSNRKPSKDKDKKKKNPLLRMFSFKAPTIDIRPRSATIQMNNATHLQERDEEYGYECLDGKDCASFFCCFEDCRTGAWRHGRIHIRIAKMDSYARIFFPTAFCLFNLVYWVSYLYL
Procedure, shortened: (§5)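 Two-microelectrode voltage clamp of Xenopus laevis oocytes expressing α1β2γ2S GABA_A receptors, held at -70 mV. GABA EC5 (4-5 μM), determined individually for each oocyte, applied for 20 s alone or co-applied with compound at 10 and 100 μM; potentiation of GABA-evoked current measured. Dehydroabietic acid as positive control; mean ± SEM from at least three oocytes and two oocyte batches.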

[20] = target: T1, GABA-A receptor; alpha-1/beta-2/gamma-2 (Homo sapiens); test: as §4; assay type: cell-based; procedure, shortened: as §5
Leishmania amazonensis [21] = test: Antileishmanial activity against Leishmania amazonensis MHOM/Br/79/Mari amastigotes infected in mouse J774 cells after 48 hrs by resazurin dye-based fluorometric analysis; assay type: functional, organism-based; details: J774, 48 h
WiDr = test: Antiproliferative activity against human WiDr cells after 48 hrs by SRB assay; assay type: functional
[22] = Selectivity index, ratio of CC50 for mouse J774 cells to IC50 for Leishmania amazonensis MHOM/Br/79/Mari amastigotes infected in mouse J774 cells; assay type: toxicity, cell-based; details: read-out: Ratio CC50/IC50
Procedure, shortened: (§6)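 CC50: concentration giving 50% reduction of viability in treated cells relative to untreated; IC50: concentration giving 50% reduction in parasites; SI = CC50/IC50.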

Leishmania infantum [23] = test: Antileishmanial activity against Leishmania infantum MCAN/ES/96/BCN150 amastigotes infected in mouse J774 cells after 48 hrs by resazurin dye-based fluorometric analysis; assay type: functional, organism-based; details: MCAN/ES/96/BCN150, J774, 48 h
HeLa = test: Antiproliferative activity against human HeLa cells after 48 hrs by SRB assay; assay type: functional
A549 = test: Antiproliferative activity against human A549 cells after 48 hrs by SRB assay; assay type: functional; details: A549, 48 h
[24] = Selectivity index, ratio of CC50 for mouse J774 cells to IC50 for Leishmania infantum MCAN/ES/96/BCN150 amastigotes infected in mouse J774 cells; assay type: toxicity, cell-based; details: read-out: Ratio CC50/IC50; procedure, shortened: as §6
SW1573 = test: Antiproliferative activity against human SW1573 cells after 48 hrs by SRB assay; assay type: functional; details: SW1573, 48 h
T47D = test: Antiproliferative activity against human T47D cells after 48 hrs by SRB assay; assay type: functional
HBL-100 = test: Antiproliferative activity against human HBL100 cells after 48 hrs by SRB assay; assay type: functional; details: HBL-100, 48 h
[25] = read-out: log(1/IC50) (converted)

Row | Structure (SMILES) | IC50 (Leishmania donovani; read-out: IC50) [µM] | IC50 (Leishmania donovani; [25]) [µM] | Activity [4] [%] | selectivity ratio [5] | selectivity ratio [7] | IC50 (Leishmania infantum [9]) [µM] | selectivity ratio [10] | CC50 at 48 h [11] [µM] | Activity [12] [%] | IC50 (Leishmania amazonensis [16]) [µM] | selectivity ratio [17] | IC50 (Leishmania guyanensis [18]) [µM] | also measured
1 | COC(=O)[C@]1(C)CCC[C@]2(C)c3cc(OC(C)=O)c(C(C)C)cc3C(=O)C[C@@H]12 | 4.4 | 4.38 | -1 | 4.1 | 25.4 | 0.7 | 27.4 | 17.8 | 46.7 | 0.65 | 13.6 | 1.3 | EC50 (NALM-6 [1]): 10.7 µM; EC50 (UoC-B1): > 40 µM; EC50 (SUP-B15): 21.7 µM; Activity (NALM-6 [2]): Active; EC50 [3]: 12.2 µM; Activity (NALM-6 [6]): Dose-dependent effect; EC50 (BJ): Non-Toxic; Ratio IC50 (Leishmania guyanensis [8]): 13; EC50 (KOPN-8 [13]): 18.5 µM; Activity (NALM-6 [14]): Active; Activity (KOPN-8 [15]): >85%
2 | CC(C)C1=CC2=CC[C@H]3[C@](C)(C(=O)O)CCC[C@]3(C)C2CC1 (some centres undefined) |  |  | 187 |  |  |  |  |  | 841 |  |  |  | EC50 [19]: 8.7 µM; Emax [20]: 398%
3 | COC(=O)[C@]1(C)CCC[C@]2(C)c3cc(C(C)=O)c(C(C)C)cc3CC[C@@H]12 | 14.8 | 14.8 | 2.7 | 8.8 | 51.8 | 2.5 | 11.2 | 130 | -2.9 | 11.6 | 9.1 | 14.2 | IC50 (Leishmania amazonensis [21]): 31.4 µM; GI50 (WiDr): 17 µM; selectivity ratio [22]: 4.1; IC50 (Leishmania infantum [23]): 37.2 µM; GI50 (HeLa): 11 µM; GI50 (A549): 18 µM; selectivity ratio [24]: 3.5; GI50 (SW1573): 11 µM; GI50 (T47D): 10 µM; GI50 (HBL-100): 15 µM

— ChEMBL document CHEMBL4316610, “Synthesis and Biological Studies of (+)-Liquiditerpenoic Acid A (Abietopinoic Acid) and Representative Analogues: SAR Studies” (J Nat Prod, 2019)
